# MC4R antagonist – blocks human MC4R cAMP signaling | P32245 | MC4R-expressing cells, MTII-stimulated cAMP, LANCE TR-FRET | inhibition, % at 6.5 µM | 360,000 compounds, 0.48% hits;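 active means inhibition above its plate's cutoff, the mean of tested wells on that plate plus 3 SD, cut at about 29% in these data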;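 further: 0% = Melanotan II alone and 100% = Melanotan II plus saturating MCL0020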
#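 System: U2OS cells stably expressing human melanocortin 4 receptor (MC4R). Reagent: Melanotan II challenge after compound preincubation. Doses: 6.5 µM. Times: 30-min compound, 1-h challenge, 1-h detection, room temperature. Measured by: TR-FRET with Eu-cAMP and labeled anti-cAMP, 671 nm. Replicates: singlicate.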
# NR2E3 ag-1 – activates human photoreceptor nuclear receptor NR2E3 | GST-NR2E3/biotin-RetCOR TR-FRET, 1536-well | inhibition of corepressor binding, % at 4.78 µM | 320,000 compounds, 0.12% hits;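 active means percent inhibition above the cutoff of mean plus 3 SD of all tested compounds, set per screening campaign, cut at about 20% in these data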;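 further: 0% = DMSO wells and 100% = biotin wells as full block of FRET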
#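 Test system: GST-NR2E3 and biotin-RetCOR proteins | Quantity: 1.35 nM GST-tagged NR2E3 final | Medium: Tris pH 7.5 | Also added: 7 nM biotin-RetCOR | Dosing: Compound at 4.8 µM, single dose | Timing: 5 h at 4 °C | Detection: Time-resolved FRET | Read-out basis: Percent inhibition | Benchmarks: Biotin wells as high control, 0.6% DMSO wells as low control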
# Rev-erbA mod – modulates human Rev-erb alpha binding to DNA; P20393; Rev-erbα–FITC-DNA binding, fluorescence polarization, 90 min; activity, % at 10 µM; 370,000 compounds, 0.79% hits;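 active means activity above about 14%, limit read from the data; passing the limit was not always enough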;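 further: 0% = DMSO wells with 35 nM protein and 100% = DMSO wells with 750 nM protein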
# NR2E3 ag-2 – human photoreceptor-specific nuclear receptor agonism; Q9Y5X4; CHO-S Gal4-NCOR/VP16-NR2E3 two-hybrid, luciferase; inhibition of corepressor binding, % at 3.98 µM; 360,000 compounds, 0.35% hits; AID 602229;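 active means inhibition above the mean of all tested compounds plus 3 SD, cut at about 70% in these data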;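 further: 0% = DMSO with NR2E3 transfected cells and 100% = cells lacking NR2E3 construct; higher means lower luciferase signal from less NR2E3 corepressor binding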
# PG9 binder – small molecules binding HIV-1 gp120 antibody PG9; 360,000 compounds, 0.43% hits; inhibition, % at 6.7 µM; TR-FRET gp120-PG9 antibody binding; in the data active means inhibition above about 8.5%
# MC4R barr agon – human MC4R agonism via beta-arrestin. 360,000 compounds, 0.98% hits. U2OS MC4R beta-arrestin complementation, luminescence; percent of melanotan II response, DMSO zero. P32245. activation, % at 8.9 µM;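 active means activation above a per-plate cutoff, the mean activation of sample wells on that plate plus 3 SD, cut at about 8% in these data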
# MC4R barr ag – human MC4R beta-arrestin agonism confirmation; shares compounds with MC4R barr agon; U2OS MC4R beta-arrestin recruitment, luminescence; scaled DMSO 0%, Melanotan II 100%; activation, % at 8.9 µM; 2,400 compounds, 31% hits;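 active means mean activation across replicates above the hit cutoff set in the earlier primary screen, cut at about 8% in these data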
# MOR DOR agonist – activates mu-delta opioid heterodimer, MC4R agonist counter-screen. shares compounds with MC4R barr agon. U2OS PathHunter beta-arrestin, beta-gal luminescence; percent of deltorphin B response, DMSO zero. activation, % at 9.2 µM. 2,400 compounds, 5.8% hits. AID 602194;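 active means mean activation across replicates exceeds the hit threshold derived in the earlier primary screen, cut at about 18% in these data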;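 further: 100% = deltorphin B at 0.9 µM final and 0% = DMSO alone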
# Target sequence (P35372 whole entry, looked up): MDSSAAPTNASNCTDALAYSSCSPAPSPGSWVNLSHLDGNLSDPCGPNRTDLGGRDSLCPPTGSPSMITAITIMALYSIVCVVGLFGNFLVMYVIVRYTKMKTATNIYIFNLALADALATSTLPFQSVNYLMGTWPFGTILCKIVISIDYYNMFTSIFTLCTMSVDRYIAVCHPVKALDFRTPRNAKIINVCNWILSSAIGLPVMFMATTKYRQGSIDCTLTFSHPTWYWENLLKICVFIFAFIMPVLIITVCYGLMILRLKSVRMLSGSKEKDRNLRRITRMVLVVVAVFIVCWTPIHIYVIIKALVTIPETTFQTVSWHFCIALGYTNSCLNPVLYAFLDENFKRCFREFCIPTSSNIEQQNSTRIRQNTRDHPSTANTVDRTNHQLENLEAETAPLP
# Target sequence (P41143 whole entry, looked up): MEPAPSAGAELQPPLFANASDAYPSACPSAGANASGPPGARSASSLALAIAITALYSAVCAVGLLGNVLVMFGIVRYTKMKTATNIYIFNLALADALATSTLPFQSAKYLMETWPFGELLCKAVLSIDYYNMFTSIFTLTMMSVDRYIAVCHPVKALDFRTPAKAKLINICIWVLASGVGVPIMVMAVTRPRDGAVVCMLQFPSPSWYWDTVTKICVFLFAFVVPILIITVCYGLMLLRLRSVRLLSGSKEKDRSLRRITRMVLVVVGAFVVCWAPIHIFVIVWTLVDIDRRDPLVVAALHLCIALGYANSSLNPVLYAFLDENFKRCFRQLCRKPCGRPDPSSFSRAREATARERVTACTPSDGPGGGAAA
# The depositor's hits bear a star; · = no result shown. A selection: hits, their analogues and other compounds. The true share with any hit is near 2.7%.
SMILES,MC4R antagonist,NR2E3 ag-1,Rev-erbA mod,NR2E3 ag-2,PG9 binder,MC4R barr agon,MC4R barr ag,MOR DOR agonist
CNCCC(=O)N1c2ccccc2CCc2ccc(NC(=O)OC)cc21,12,0,-2,6,0,1,·,·
CCOc1ccc(NC(=S)NC(=O)/C=C/c2ccc(C)cc2)c([N+](=O)[O-])c1,-18,2,3,-21,-2,38*,17*,6
CCOC(=O)CNC(=O)CSc1nc(-c2ccc(OC)cc2)ns1,7,-1,-3,6,1,1,·,·
NC(Cc1ccc(C(F)(F)F)cc1)c1csc(NC(=O)Nc2ccccc2Cl)n1 (centres undefined),8,·,1,12,-1,15*,19*,9
COc1cc(SC)ccc1C(=O)OCc1nc2ccsc2c(=O)[nH]1,7,-3,-3,-11,3,-3,·,·
Cc1ccc(N2C(=O)/C(=C/c3ccco3)SC2=S)cc1,-1,-4,-4,-23,-2,23*,4,5
Cc1ccc(C(C)C)c(OCCNCCc2ccccc2)c1,-6,4,-1,45,-1,9.9*,8,10
Cc1ccccc1NC(=O)CSc1nc2ccccc2o1,1,1,-1,-19,1,1,·,·
COc1ccc(Cc2nnc(NC(=O)Nc3ccccc3F)s2)cc1OC,-2,-1,6,-3,-1,14*,4,6
Cc1sc2ncnc(NCC3(N4CCOCC4)CCCCC3)c2c1C,5,-3,10,-8,0,-2,·,·
CCOC(=O)c1sc(NC(=O)c2cccc(S(=O)(=O)N(CC)CC)c2)cc1C,18,3,-3,12,0,12*,0,5
CCOC(=O)/C=C1\SCC(=O)N1Cc1ccc(Br)cc1,-7,3,-6,-32,0,0,·,·
COc1ccc(/C=N/NC(=O)c2sc3nc(C)cc(C)c3c2N)cc1,3,1,4,-26,1,0,·,·
Cc1cccc2sc(N(CCCN(C)C)C(=O)c3nc4ccccc4s3)nc12,-9,0,2,-22,-2,6,·,·
CC1=CC2=NC(=O)CC(C)(C(=O)N(CC(=O)NC(C)(C)C)Cc3cccs3)N2C=C1 (centres undefined),5,7,-4,-7,2,0,·,·
CCOc1cccc(N2C(=O)CC(NNC(=O)c3ccc(Br)o3)C2=O)c1 (centres undefined),11,0,-1,5,-3,-1,·,·
CCOc1ccc(C(=O)NC(=S)Nc2ccc(NC(=O)c3ccco3)c(C)c2)cc1[N+](=O)[O-],5,3,2,-16,-1,10*,7,5
FC(F)(F)c1cccnc1Oc1ccc(C2=NCCS2)cc1,3,0,-3,-12,-2,42*,24*,7
O=[N+]([O-])c1ccc(N/N=C/c2ccccc2)c(F)c1,22,0,12,-123,-3,12*,1,7
CCCCCCOc1ccc(/C(C)=N/NC2=NCCN2)cc1,2,1,2,11,-1,11*,29*,12
O=c1c(Cl)c(N/N=C/c2ccc(Br)cc2)cnn1-c1ccccc1,7,1,-19,-16,-1,16*,12*,3
O=C(CCN1C(=O)c2ccccc2C1=O)NCCC1=CCCCC1,10,4,2,0,-1,0,·,·
Cc1sc2ncnc(SCC(=O)c3cccs3)c2c1C,-1,-5,18,-84,8,43*,4,6
CSc1cccc(NC(=O)CSc2ncccc2C(=O)Oc2cccc([N+](=O)[O-])c2)c1,2,-2,0,-92,-1,-2,·,·
COc1ccc(NS(=O)(=O)/C=C/c2ccc(OC)c(OC)c2)cc1,12,1,1,33,0,0,·,·

# Screening results from PubChem BioAssay.
